SENP1 inh – blocks the human SENP1 SUMO protease catalytic domain | recombinant SENP1 catalytic domain, CyPet-SUMO1-YPet FRET cleavage | AID 624204 | inhibition, % at 10 µM | hit rate 0.21% among 360,000 | Q9P0U3;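 active = inhibition at least 30% at 10 µM, raw YFP signal under a set limit, fluorescence ratio 0.5 to 1.5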;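 note: 0% = enzyme with DMSO and 100% = no enzyme wells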
Target sequence (Q9P0U3 419-644 limits assumed): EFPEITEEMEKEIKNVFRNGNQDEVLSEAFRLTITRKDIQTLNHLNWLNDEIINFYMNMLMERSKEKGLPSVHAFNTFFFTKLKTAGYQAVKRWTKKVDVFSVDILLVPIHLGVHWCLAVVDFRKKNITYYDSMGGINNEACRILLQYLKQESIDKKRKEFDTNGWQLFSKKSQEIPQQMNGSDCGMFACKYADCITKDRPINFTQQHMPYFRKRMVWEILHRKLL
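Assay system: hSENP1 catalytic domain, recombinant. Amount: SENP1 enzyme, 20 pM final. Schedule: 50 min reaction, RT, dark. Technique: FRET, CFP and YFP emission. Control set: no-enzyme wells low, DMSO-plus-enzyme wells high control.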
SENP7 inh – inhibitors of human SENP7 protease | Q9BQF6 | recombinant SENP7, Z-RLRGG-aminoluciferin luminescence, 40 min | inhibition, % at 5 µM | hit rate 1.5% among 330,000;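 active = inhibition above about 50% at the single test dose, limit read from the data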;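 note: plate controls were DMSO with enzyme for no effect and no enzyme buffer wells for full effect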
Target sequence (Q9BQF6 706-1050 limits assumed): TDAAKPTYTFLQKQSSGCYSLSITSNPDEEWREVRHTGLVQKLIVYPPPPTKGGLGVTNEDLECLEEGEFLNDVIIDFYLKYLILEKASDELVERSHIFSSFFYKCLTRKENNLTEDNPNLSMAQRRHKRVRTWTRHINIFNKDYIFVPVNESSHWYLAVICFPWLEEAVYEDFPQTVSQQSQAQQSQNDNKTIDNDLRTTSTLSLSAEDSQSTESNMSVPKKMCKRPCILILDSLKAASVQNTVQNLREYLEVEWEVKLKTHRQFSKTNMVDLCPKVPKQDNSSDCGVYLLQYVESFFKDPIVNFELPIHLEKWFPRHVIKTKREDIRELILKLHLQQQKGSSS
SENP6 inh – blocks the human protease SENP6. Q9GZR1. Recombinant SENP6 catalytic domain, aminoluciferin luminescence. inhibition, % at 10 µM. hit rate 1.8% among 330,000. AID 2599;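 active = inhibition above about 50% at the single tested dose, limit read from the data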;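 note: plate controls were DMSO wells with enzyme for no effect and DMSO wells lacking enzyme for full effect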
SENP8 block-1 – inhibitors of human SENP8 protease | Q96LD8 | inhibition, % at 10 µM | hit rate 1.2% among 330,000 | purified SENP8, Z-RLRGG-aminoluciferin cleavage, luminescence; in the data active = inhibition above about 50%
SENP8 block-2 – inhibitors of human SENP8 protease. hit rate 0.64% among 360,000. inhibition, % at 20 µM. AID 602440. recombinant SENP8, Nedd8 substrate fluorescence. Q96LD8; in the data active = inhibition mostly above about 40%, no sharp cut-off; inactive = mostly below about 27%
SENP8 conf – confirmation of human SENP8 protease inhibitors; shares compounds with SENP7 inh; Recombinant SENP8, Z-RLRGG-aminoluciferin luminescence, 60 min; inhibition, % at 12.5 µM; hit rate 40% among 6,200; AID 488912;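 active = mean inhibition across replicates above about 50%, limit read from the data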
SENP6 confirm – human SENP6 inhibition, confirmed; shares compounds with SENP7 inh; recombinant SENP6, Z-RLRGG-aminoluciferin luminescence; inhibition, % at 12.5 µM; hit rate 58% among 6,200
SENP7 conf – confirmation of human SENP7 protease inhibitors; shares compounds with SENP7 inh; inhibition, % at 12.5 µM; hit rate 69% among 6,200; AID 488917; recombinant SENP7, Z-RLRGG-aminoluciferin luminescence, 40 min
Casp3 select – caspase-3 inhibition (SENP selectivity assay); purified caspase-3, Z-DEVD-aminoluciferin luminescence, 60 min; inhibition, % at 12.5 µM; hit rate 60% among 6,200; shares compounds with SENP7 inh;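 active = mean inhibition above about 50%, limit read from the data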;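 note: plate controls were enzyme with DMSO for no effect and wells without caspase-3 for full effect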
Luc interf – luminescence interference (SENP counter-screen) | Pre-incubated SENP8/Z-RLRGG-aminoluciferin, luciferase luminescence interference | hit rate 39% among 6,200 | inhibition, % at 12.5 µM | shares compounds with SENP7 inh;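 active = mean inhibition above about 50% when retested at one dose, limit read from the data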;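 note: plate controls were DMSO wells with completed reaction for no effect and substrate without enzyme for full effect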
Active calls of the source: *; i = inactive; / = no result given. Compounds with a hit are over-represented: about 2.5% of the library has one in this group of screens.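 Rule for the calls, unless noted: active = mean inhibition above about 50% in the one-dose retest (limit read from the data); inactive = the rest.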

SMILES	SENP1 inh	SENP7 inh	SENP6 inh	SENP8 block-1	SENP8 block-2	SENP8 conf	SENP6 confirm	SENP7 conf	Casp3 select	Luc interf
COc1ccc2c(c1OC)C(=O)OC2Nc1nc(-c2ccc(-c3ccccc3)cc2)cs1 (centres undefined)	0	63*	83*	69*	-308	51*	49	56*	38	74*
CCCN1C(=O)/C(=C/c2nc3ccccc3c(=O)[nH]2)c2cc(C)ccc21	-32	4	92*	-2	-23	5	4	9	5	1
COc1ccccc1NC(=O)/C=C/c1ccc2c(c1)OCO2	1	68*	73*	65*	2	78*	75*	93*	73*	36
Cc1ccc(NCc2ccccc2O)cc1	1	18	19	-6	15	/	/	/	/	/
O=[N+]([O-])c1ccc(NN=Cc2cccc([N+](=O)[O-])c2)cc1	-34	/	/	/	-8	/	/	/	/	/
N/C(=N\OC(=O)c1cc([N+](=O)[O-])ccc1Cl)c1ccccn1	1	-4	-8	-10	7	/	/	/	/	/
Fc1ccccc1COc1ccc(C(=S)N2CCCC2)cc1	0	48	58*	64*	8	45	35	60*	26	32
Cc1ncc(N=Nc2ccccc2Cl)c(-c2ccccc2)n1	-5	2	9	5	22	/	/	/	/	/
COc1ccc(NC(=O)c2noc3c2CCC3)cc1	1	81*	22	71*	18	11	77*	93*	90*	79*
CC1=NN(c2ccc([N+](=O)[O-])cc2)C(c2ccccc2)C1 (centres undefined)	-64	7	-1	-3	20	/	/	/	/	/
CCOc1nc2cnccc2n(CC(=O)Nc2cccc(C)c2)c1=O	2	-6	3	-5	19	/	/	/	/	/
O=C(O)c1ccc(-n2cc(C(=O)c3ccccc3O)cn2)cc1	-1	78*	84*	78*	12	81*	79*	93*	91*	85*
N/C(=N\OC(=O)c1ccccc1Cl)c1cccc([N+](=O)[O-])c1	1	90*	75*	67*	15	59*	60*	91*	59*	81*
O=c1c2ccccc2ncn1Cc1cccc2ccccc12	1	-7	-15	-12	2	/	/	/	/	/
O=C(NNC(=S)Nc1ccccc1Cl)c1ccccc1Cl	0	50	73*	74*	8	40	28	18	10	13
Brc1ccc(OCc2nc3ccccc3[nH]2)cc1	-8	66*	62*	56*	14	49	46	85*	58*	11
O=C(CN1C(=O)/C(=C\c2ccco2)SC1=S)Nc1ccc(O)cc1C(=O)O	-4	8	12	9	21	/	/	/	/	/
COc1ccc(-c2cn3cc(C)ccc3n2)cc1Br	0	86*	91*	82*	-366	38	87*	99*	86*	26
Cc1ccc(N(CCC(=O)N2CCOCC2)S(=O)(=O)c2ccccc2)cc1	1	-9	-14	-9	14	/	/	/	/	/
N#Cc1ccsc1NC(=O)COC(=O)c1ccc2ccccc2c1	-11	86*	91*	84*	17	6	67*	100*	80*	20
NS(=O)(=O)c1c(Sc2ccccc2C(=O)O)ccc2ccccc12	-4	52*	94*	-9	5	-4	0	-4	2	40
CCNC(=S)NNC(=O)c1cc(-c2ccc(OC)cc2)nc2ccccc12	4	95*	93*	91*	-415	96*	96*	100*	97*	90*
O=S(=O)(c1ccccc1Cl)N1CCC(O)(c2ccc3c(c2)OCO3)CC1	1	3	-7	5	5	/	/	/	/	/
c1ccc(SCc2nc3ccccc3[nH]2)cc1	-9	28	21	13	0	/	/	/	/	/
COc1ccc2[nH]c3c(c2c1)CCN1C(=O)C(CC(=O)NCCC2=CCCCC2)C[C@H](C(=O)N2CCCCC2)[C@@]31CCc1ccccc1 (some centres undefined)	-1	12	/	/	6	/	/	/	/	/
SMILES	SENP1 inh	SENP7 inh	SENP6 inh	SENP8 block-1	SENP8 block-2	SENP8 conf	SENP6 confirm	SENP7 conf	Casp3 select	Luc interf
CCCC(=O)Nc1nc2ccc(S(N)(=O)=O)cc2s1	4	7	-8	1	11	/	/	/	/	/
Cc1cccc(/C=N/Nc2nncc3ccccc23)c1	1	96*	92*	90*	5	74*	94*	102*	94*	13
N#C/C(=N/Nc1ccc([N+](=O)[O-])cc1)C(=N)N1CCCCC1	13	/	/	/	30	/	/	/	/	/
O=C(Nc1ccc(Br)c(Cl)c1)c1ccco1	1	70*	84*	46	17	61*	58*	84*	41	69*
CCCn1c(=O)c(C(=O)NCc2ccccc2OC)c(O)c2ccccc21	1	9	88*	6	-22	9	5	3	0	4
CN(C)c1ccc(C(=O)c2ccccc2)cc1	3	10	21	9	-28	/	/	/	/	/
COc1ccc(C(=O)Cn2nc(CNc3ccc(Br)cc3)[n+]3c2CCCCC3)cc1	1	11	12	0	24	/	/	/	/	/
COc1ccc(C(=O)Nc2cccc(OC)c2)cc1	-1	92*	86*	79*	5	2	92*	101*	96*	91*
Cc1ccc(-c2cc3onc(-c4ccccc4)c3c(=O)n2C)cc1	-1	96*	93*	92*	4	3	10	7	46	0
CC(=O)c1cccc(-c2ccnc3c2CC(C(=O)Nc2ccc(Cl)c(C(F)(F)F)c2)O3)c1 (centres undefined)	-2	/	/	/	14	/	/	/	/	/
CCOC(=O)CSC1=C(C#N)C(c2ccccc2Cl)C(C(=O)OC)C(=O)N1 (centres undefined)	0	-9	3	-2	11	/	/	/	/	/
O=C(N/N=C/c1c[nH]c2ccccc12)c1ccc2c(c1)OCCO2	-1	48	54*	31	-116	45	43	77*	55*	60*
COc1ccc(-c2cc(=O)c3c(O)cc(O)cc3o2)cc1	2	85*	84*	68*	25	24	52*	64*	75*	17
N/C(=N\OC(=O)C1CCCCC1)c1ccccn1	2	68*	67*	46	15	61*	60*	87*	89*	67*
Cc1cccc(Nc2nc(-c3ccc(O)c(O)c3)cs2)n1	-1	-14	65*	38	13	47	49	71*	13	67*

Screening data as filed in PubChem.
